# Test results reported in article PMC7184531 (Heliyon, 2020).
# Like-named read-outs stand apart in the source and are kept apart here.
# How the values were obtained:
# [1] = test system: α-Glucosidase from Saccharomyces cerevisiae; assay: α-Glucosidase inhibitory assay; format: biochemical; settings: for IC50: read-out: α-glucosidase inhibition (IC50)
# Cytotoxicity analysis = format: cell-based; settings: mouse, 3T3-L1 cells
# How it was run: (§1)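 3T3-L1 cells grown in high-glucose DMEM with 10% FBS and 2 mM glutamine at 37 °C, 5% CO2. Seeded at 1 × 10^4 cells per well with 30 nM insulin in detection medium for 24–48 h. Test compound at 0.01–1000 μg/mL for 72 h. Then MTT (0.5 mg/mL in phosphate buffer) for 4 h, DMSO solubilisation, A570. % viability reported as mean of triplicates ± SD.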
# 3T3-L1 cells [2] = assay: Glucose consumption assay in 3T3-L1 cells; format: cell-based; settings: Mus musculus
# 3T3-L1 cells [3] = assay: Cytotoxicity analysis; format: cell-based; settings: for % cell viability: MTT assay, 72 h
# How it was run: as §1
# [4] = 3T3-L1, read-out: glucose consumption (IC50, μM)
compound,measurement,setting,value
"C[C@H]1O[C@H](O[C@H]2[C@H](O)[C@@H](O)[C@@H](O[C@H]3[C@H](O)[C@@H](O)C(O)O[C@@H]3CO)O[C@@H]2CO)[C@H](O)[C@@H](O)[C@@H]1N[C@H]1C=C(CO)[C@@H](O)[C@H](O)[C@H]1O (stereo partly drawn) [Acarbose, reference compound]",% inhibition at 200 μg/mL (α-glucosidase),[1]; final concentration of 200 μg/mL,98.9%
"O=c1c2cc(O)ccc2oc2cccc(O)c12 [Compound 3, 1,7-dihydroxyxanthone]",viability at 72 h,Cytotoxicity analysis,105%
same,IC50,[1],> 100 µM
"COc1ccc2oc3cccc(O)c3c(=O)c2c1 [Compound 4, 1-hydroxyl-7 methoxyxanthone]",viability at 72 h,Cytotoxicity analysis,102%
same,IC50,3T3-L1 cells [2]; [4],23.2 µM
same,IC50,[1],> 100 µM
"CC(C)=CCC/C(C)=C/Cc1c(O)cc2oc3c(O)cccc3c(=O)c2c1O [Compound 5, mangostinone]",viability at 72 h,Cytotoxicity analysis,93.1%
same,IC50,3T3-L1 cells [2]; [4],16 µM
same,IC50,[1],> 100 µM
"C[C@H]1C(=O)CC[C@@H]2[C@]1(C)CC[C@H]1[C@@]2(C)CC[C@@]2(C)[C@@H]3CC(C)(C)CC[C@]3(C)CC[C@]12C [Compound 9, friedelin]",viability at 72 h,Cytotoxicity analysis,101%
same,IC50,3T3-L1 cells [2]; [4],18.5 µM
same,IC50,[1],> 100 µM
"CN(C)C(=N)N=C(N)N [Metformin, reference compound]",viability at 72 h,Cytotoxicity analysis,99.7%
same,IC50,3T3-L1 cells [2]; [4],45.4 µM
same,IC50,"3T3-L1 cells [2]; 3T3-L1, read-out: glucose consumption (IC50, μg/mL)",6.3 µg/mL
cowanol [Compound 7],% cell viability,3T3-L1 cells [3],100.9%
same,IC50,[1],18 µM
guttiferone I [Compound 2],toxicity to cells (in words),3T3-L1 cells [3],without causing toxicity to cells
same,% cell viability,3T3-L1 cells [3],98.7%
same,toxicity to cells (in words),3T3-L1 cells [3]; listed as Guttiferone I,without causing toxic effects
same,IC50,[1],13.1 µM
